{"source": "paper PMC7413308", "about": "(ARKIVOC : free online journal of organic chemistry, 2018)", "key": {"[1]": {"assay": "In vitro microsomal stability of analogs", "format": "in vitro ADME, human", "details": "for remaining at 2 h: after 2 hr"}, "[2]": {"tested_on": "mice", "assay": "Sensorimotor coordination on rotating rod after oral gavage", "format": "in vivo", "details": "oral gavage 40 mg/kg, rotating rod max 3 minutes, three time-points"}, "[3]": {"details": "cited from earlier work"}, "[4]": {"tested_on": "HEPG2 (liver) cell line", "assay": "In vitro cytotoxicity, cell viability", "format": "cell-based", "details": "48 h incubation, Cell-Titer Glo cell viability"}, "[5]": {"assay": "In vitro microsomal stability of analogs", "format": "in vitro ADME, mouse", "details": "for remaining at 2 h: after 2 hr"}, "[6]": {"details": "cited from earlier work", "remark": "listed apart in the source"}, "[7]": {"tested_on": "HEK293 (kidney) cell line", "assay": "In vitro cytotoxicity, cell viability", "format": "cell-based", "details": "48 h incubation, Cell-Titer Glo cell viability"}, "[8]": {"assay": "Procognitive assay", "format": "in vivo", "details": "data only preliminary"}, "[9]": {"tested_on": "rhesus monkeys", "details": "cited from earlier work"}, "[10]": {"assay": "In vitro liver microsomal stability", "format": "in vitro ADME, mouse", "details": "4 μM compound, 37 °C, 30 minutes"}, "[11]": {"tested_on": "mice", "details": "cited from earlier work"}, "[12]": {"assay": "In vitro liver microsomal stability", "format": "in vitro ADME, dog", "details": "4 μM compound, 37 °C, 30 minutes"}, "[13]": {"details": "MAM model of schizophrenia; cited from earlier work"}, "[14]": {"assay": "In vitro liver microsomal stability", "format": "in vitro ADME, rat", "details": "4 μM compound, 37 °C, 30 minutes"}, "[15]": {"tested_on": "rats", "assay": "Prepulse inhibition", "format": "in vivo", "details": "30 mg/kg, IP, one hour before testing, PCP·HCl 1.5 mg/kg SC ten minutes prior to testing", "procedure,_shortened": "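Rats received the test compound at 30 mg/kg ip one hour before testing, then PCP·HCl (1.5 mg/kg, sc) ten minutes before testing to disrupt PPI. Startle to an auditory stimulus was measured with a non-startling auditory prepulse at 5, 10 and 15 decibels. Results were expressed as mean (+SEM) percent prepulse inhibition and compared with PCP-treated controls given 0 mg/kg drug.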"}, "[16]": {"assay": "In vitro liver microsomal stability", "format": "in vitro ADME, human", "details": "4 μM compound, 37 °C, 30 minutes"}, "[17]": {"tested_on": "mice", "assay": "6 Hz electroshock seizure assay", "format": "in vivo", "procedure,_shortened": "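Mice received the test compound i.p. at 100 or 150 mg/kg, depending on the compound. At various time points after dosing, a 6 Hz electroshock lasting 3 seconds was delivered through a corneal electrode. Each animal was then observed for convulsions and scored as protected or not.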"}, "[18]": {"tested_on": "mice", "assay": "Rotarod assay, i.p. dosing", "format": "in vivo", "details": "100 mg/kg i.p., 30 minutes prior to testing, 6 rpm, n=8", "procedure,_shortened": "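Mice (n=8) were given the test compound at 100 mg/kg ip 30 minutes before being placed on a rod rotating at 6 rpm for a 1-minute trial. Any mouse that fell 3 times during the trial was scored as toxic (ataxic or sedated).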"}, "[19]": {"tested_on": "rats", "details": "cited from earlier work"}, "[20]": {"details": "poly (I:C) animal model of schizophrenia; cited from earlier work"}, "[21]": {"tested_on": "mice, rats and primates", "details": "cited from earlier work"}, "[22]": {"details": "human, liver microsomes, Microsomal stability (HLM) % remaining"}, "[23]": {"details": "mouse, liver microsomes, Microsomal stability (MLM) % remaining"}, "[24]": {"details": "footnote b: compound not detected after 20 minutes"}, "[25]": {"details": "footnote d: assessed at 1-hour incubation time"}}, "note": "“Also recorded” adds a separate entry of the source. Like-named read-outs stand apart in the source and are kept apart here.", "data": [{"smiles": "C#Cc1ccc2c(c1)C(c1ccccc1F)=N[C@@H](C)c1c(C(=O)N(C)C)ncn1-2", "note": "[8f, (S)-8-Ethynyl-6-(2-fluorophenyl)-N,N,4-trimethyl-4H-benzo[f]imidazo[1,5-a][1,4]diazepine-3-carboxamide]", "values": [{"measurement": "half-life", "setting": "[1]; human, liver microsomes", "value": "0.983 ± 0.0833", "unit": "h"}, {"measurement": "remaining at 1 h", "setting": "[1]; human, liver microsomes, Microsomal stability (HLM) % remaining, footnote d: assessed at 1-hour incubation time", "value": "41 ± 0.9", "unit": "%"}, {"measurement": "Effect on sensorimotor coordination (motor impairment, sedation/ataxia)", "setting": "[2]", "value": "only minor impairment"}, {"measurement": "Activity in procognitive assay", "setting": "[3]", "value": "procognitive (A++ and C++)"}, {"measurement": "HEPG2 LD50", "setting": "[4]", "value": ">400", "unit": "µM"}, {"measurement": "half-life", "setting": "[5]; mouse, liver microsomes", "value": "0.4 ± 0.0333", "unit": "h"}, {"measurement": "remaining at 1 h", "setting": "[5]; mouse, liver microsomes, Microsomal stability (MLM) % remaining, footnote d: assessed at 1-hour incubation time", "value": "19 ± 0.9", "unit": "%"}, {"measurement": "Activity in antidepressant assay (forced swim test)", "setting": "[6]", "value": "active"}, {"measurement": "HEK293 LD50", "setting": "[7]", "value": ">400", "unit": "µM"}]}, {"smiles": "C#Cc1ccc2c(c1)C(c1ccccc1F)=N[C@@H](C)c1c(-c3nc(C)no3)ncn1-2", "note": "[9a, (S)-5-(8-Ethynyl-6-(2-fluorophenyl)-4-methyl-4H-benzo[f]imidazo[1,5-a][1,4]diazepin-3-yl)-3-methyl-1,2,4-oxadiazole]", "values": [{"measurement": "remaining at 2 h", "setting": "[1]; [22]", "value": "86 ± 0.3", "unit": "%"}, {"measurement": "Effect on sensorimotor coordination (motor impairment, sedation/ataxia)", "setting": "[2]", "value": "did not exhibit motor impairments"}, {"measurement": "Procognitive effects in the Y-maze paradigm", "setting": "[8]", "value": "procognitive effects (C+)"}, {"measurement": "remaining at 2 h", "setting": "[5]; [23]", "value": "81 ± 0.4", "unit": "%"}, {"measurement": "HEK293 LD50", "setting": "[7]", "value": "69.3 ± 2.3", "unit": "µM"}]}, {"smiles": "C#Cc1ccc2c(c1)C(c1ccccc1F)=N[C@@H](C)c1c(-c3nc(C(C)C)no3)ncn1-2", "note": "[9c, (S)-5-(8-Ethynyl-6-(2-fluorophenyl)-4-methyl-4H-benzo[f]imidazo[1,5-a][1,4]diazepin-3-yl)-3-isopropyl-1,2,4-oxadiazole]", "values": [{"measurement": "half-life", "setting": "[1]; human, liver microsomes", "value": "43.1 ± 32", "unit": "h"}, {"measurement": "remaining at 2 h", "setting": "[1]; [22]", "value": "91 ± 0.3", "unit": "%"}, {"measurement": "Effect on sensorimotor coordination (motor impairment, sedation/ataxia)", "setting": "[2]", "value": "exhibited no sensorimotor impairment"}, {"measurement": "HEPG2 LD50", "setting": "[4]", "value": "21.7 ± 1.8", "unit": "µM"}, {"measurement": "half-life", "setting": "[5]; mouse, liver microsomes", "value": "8.33 ± 1.82", "unit": "h"}, {"measurement": "remaining at 2 h", "setting": "[5]; [23]", "value": "79 ± 0.5", "unit": "%"}, {"measurement": "HEK293 LD50", "setting": "[7]", "value": "32.5 ± 7.6", "unit": "µM"}]}, {"smiles": "C#Cc1ccc2c(c1)C(c1ccccc1F)=N[C@H](C)c1c(C(=O)OCC)ncn1-2", "note": "[compound 1]", "values": [{"measurement": "Anxiolytic effect", "setting": "[9]", "value": "only a minimal anxiolytic effect"}, {"measurement": "Liver microsomal stability (%-remaining) MLM", "setting": "[10]", "value": 59.1, "unit": "%"}, {"measurement": "Anxiolytic and antidepressant effects after UCMS", "setting": "[11]; female mice", "value": "exhibited anxiolytic and antidepressant effects"}, {"measurement": "Anxiolytic and antidepressant effects after UCMS", "setting": "[11]; male mice", "value": "very weak or none at all"}, {"measurement": "Liver microsomal stability (%-remaining) DLM", "setting": "[12]", "value": 90.3, "unit": "%"}, {"measurement": "Effect on amphetamine-induced hyperactivity of the dopamine system", "setting": "[13]", "value": "successfully alleviate the hyperactivity of the dopamine system induced by amphetamine"}, {"measurement": "Liver microsomal stability (%-remaining) RLM", "setting": "[14]", "value": 5.4, "unit": "%"}, {"measurement": "Reversal of PCP-induced PPI deficit", "setting": "[15]", "value": "failed to reach a significant effect; also recorded: not 1 reversed the PPI deficits"}, {"measurement": "Liver microsomal stability (%-remaining) HLM", "setting": "[16]", "value": 100, "unit": "%"}, {"measurement": "Liver microsomal stability (%-remaining) HLM", "setting": "[16]; listed as SH-053-2'F-R-CH3 (1)", "value": 100.0, "unit": "%"}, {"measurement": "Protection from 6 Hz electroshock-induced seizures", "setting": "[17]; i.p. 150 mg/kg, various time points, 150 mg/kg", "value": "not effective at any time; also recorded: not able to protect mice from electroshock-induced seizures"}, {"measurement": "Ataxia in rotarod assay", "setting": "[18]", "value": "neither 1 nor 2 produced significant ataxia"}, {"measurement": "Anxiolytic effect", "setting": "[19]", "value": "only a minimal anxiolytic effect"}]}, {"smiles": "C#Cc1ccc2c(c1)C(c1ccccc1F)=N[C@@H](C)c1c(C(=O)OCC)ncn1-2", "note": "[compound 2]", "values": [{"measurement": "Anxiolytic effect", "setting": "[9]", "value": "exerted anxiolytic effects"}, {"measurement": "Microsomal stability (HLM) % remaining", "setting": "[1]; [24]", "value": "< 5.0^b %"}, {"measurement": "Microsomal stability (HLM) Half-life", "setting": "[1]; [24]", "value": "< 5^b min"}, {"measurement": "Liver microsomal stability (%-remaining) MLM", "setting": "[10]", "value": 66.5, "unit": "%"}, {"measurement": "Liver microsomal stability (%-remaining) DLM", "setting": "[12]", "value": 90.7, "unit": "%"}, {"measurement": "HEPG2 LD50", "setting": "[4]", "value": "73.5 ± 14.4", "unit": "µM"}, {"measurement": "Liver microsomal stability (%-remaining) RLM", "setting": "[14]", "value": 6.0, "unit": "%"}, {"measurement": "Microsomal stability (MLM) % remaining", "setting": "[5]; [25]", "value": "78.0 ± 0.2^d %"}, {"measurement": "Microsomal stability (MLM) Half-life", "setting": "[5]; [25]", "value": "155 ± 9^d min"}, {"measurement": "Effect on amphetamine-induced hyperactivity", "setting": "[20]", "value": "successfully mitigated the amphetamine-induced hyperactivity"}, {"measurement": "Reversal of PCP-induced PPI deficit", "setting": "[15]", "value": "reversed PCP-induced prepulse inhibition (PPI) of acoustic startle; also recorded: significantly reversed the PPI deficit; also recorded: reversed the PPI deficits induced by PCP"}, {"measurement": "Liver microsomal stability (%-remaining) HLM", "setting": "[16]", "value": 3, "unit": "%"}, {"measurement": "Liver microsomal stability (%-remaining) HLM", "setting": "[16]; listed as SH-053-2'F-S-CH3 (2)", "value": 2.3, "unit": "%"}, {"measurement": "Protection from 6 Hz electroshock-induced seizures", "setting": "[17]; i.p. 100 mg/kg, time points 1/4, 1/2, 1, 2, and 4 hours, 100 mg/kg", "value": "able to protect some subjects"}, {"measurement": "Ataxia in rotarod assay", "setting": "[18]", "value": "neither 1 nor 2 produced significant ataxia"}, {"measurement": "HEK293 LD50", "setting": "[7]", "value": "28.0 ± 4.1", "unit": "µM"}, {"measurement": "Toxicity in pharmacological assays", "setting": "[21]", "value": "not toxic"}, {"measurement": "Anxiolytic effect", "setting": "[19]", "value": "exerted anxiolytic effects"}]}]}
